# Data as given in ChEMBL document CHEMBL1157394, “Absolute configuration and antimicrobial activity of acylhomoserine lactones” (2008).
# Activity calls are given as the source filed them. The rule behind the calls is not given here.
# Legend:
# Assay type in all cases: functional
# Bacillus subtilis = test: Antimicrobial activity against Bacillus subtilis CCT 0089 after 24 hrs by MTT method
# Summary of the method: (§1)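 Strain grown on solid nutrient broth slants at 30 °C for 24 h, then suspended in sterile water to 3 × 10⁸ cells/mL (McFarland). Suspension diluted into Mueller-Hinton medium in 96-well plates. Samples started from 1000 µg/mL stock in 20% aqueous DMSO and serially diluted twofold. Incubated 30 °C, 24 h; 0.025% MTT added. Purple wells scored as growth, yellow as inhibition. Run in duplicate; concentration range for growth inhibition reported.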
# Bacillus cereus = test: Antimicrobial activity against Bacillus cereus CCT 4060 after 24 hrs by MTT method; summary of the method: as §1
# Staphylococcus aureus = test: Antimicrobial activity against Staphylococcus aureus CCT 1295 24 hrs by MTT method; summary of the method: as §1
SMILES,Activity (Bacillus subtilis) [µg/mL],Activity (Bacillus cereus),Activity (Staphylococcus aureus)
CCCCCC(=O)CC(=O)NC1CCOC1=O (racemic),62.5,62.5 µg/mL,500 µg/mL
CCCCCCCCCC(=O)CC(=O)NC1CCOC1=O (racemic),125,125 µg/mL,500 µg/mL
CCCCCCC(=O)NC1CCOC1=O (racemic),500,inactive,inactive
CCCCCCCCCCCC(=O)CC(=O)NC1CCOC1=O (racemic),250,500 µg/mL,500 µg/mL
O=C(N[C@H](CO)[C@H](O)c1ccc([N+](=O)[O-])cc1)C(Cl)Cl [CHLORAMPHENICOL],3.91,3.91 µg/mL,7.81 µg/mL
